Source: ChEMBL document CHEMBL1146599, “Substituted pyrrol-1-ylacetic acids that combine aldose reductase enzyme inhibitory activity and ability to prevent the nonenzymatic irreversible modification of proteins from monosaccharides” (J Med Chem, 2003)
Where “and” joins values, the source holds several entries; their conditions need not be identical. Identical values can stand only once.

Columns and labels:
[1] = target: Aldo-keto reductase family 1 member B1 (Rattus norvegicus) (UniProt P07943); test: In vitro inhibitory activity against aldose reductase of rat lens at 10E-8 M concentration
How it was run: (§1)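 Aldose reductase was prepared from lenses quickly removed from euthanized Fischer-344 rats of both sexes. Compounds were dissolved in 0.2 M NaHCO3. Activity was followed spectrophotometrically as NADPH oxidation. Runs were done in triplicate, and values are means with standard error from three determinations.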

[2] = target: Aldo-keto reductase family 1 member B1 (Rattus norvegicus) (UniProt P07943); test: In vitro inhibitory activity against aldose reductase of rat lens at 10E-7 M concentration; how it was run: as §1
[3] = target: Aldo-keto reductase family 1 member B1 (Rattus norvegicus) (UniProt P07943); test: In vitro inhibitory activity against aldose reductase of rat lens at 10E-6 M concentration; how it was run: as §1
[4] = target: T1, Albumin (Bos taurus, UniProt P02769); test: Glycation-induced fluorescence changes of bovine serum albumin when exposed to fructose (1 mM); p<0.001; assay type: functional; settings: cattle
T1 sequence (P02769 whole entry): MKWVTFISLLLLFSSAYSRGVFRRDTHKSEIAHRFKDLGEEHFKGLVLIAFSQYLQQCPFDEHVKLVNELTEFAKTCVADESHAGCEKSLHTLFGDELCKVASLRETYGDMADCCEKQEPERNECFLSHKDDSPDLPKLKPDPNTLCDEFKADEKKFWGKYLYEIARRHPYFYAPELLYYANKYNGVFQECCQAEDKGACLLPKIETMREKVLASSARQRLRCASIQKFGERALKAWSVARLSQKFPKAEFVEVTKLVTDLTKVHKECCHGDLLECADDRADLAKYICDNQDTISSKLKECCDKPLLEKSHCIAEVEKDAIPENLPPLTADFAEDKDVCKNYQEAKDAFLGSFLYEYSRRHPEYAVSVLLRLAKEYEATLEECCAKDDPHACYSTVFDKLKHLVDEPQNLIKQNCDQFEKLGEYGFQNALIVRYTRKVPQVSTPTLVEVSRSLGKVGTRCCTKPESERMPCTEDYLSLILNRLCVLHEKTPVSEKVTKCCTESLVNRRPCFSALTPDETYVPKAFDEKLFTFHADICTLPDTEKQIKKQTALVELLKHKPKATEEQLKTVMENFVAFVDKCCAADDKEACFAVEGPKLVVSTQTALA
How it was run: (§2)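 Bovine serum albumin (fraction V, essentially fatty acid free) was incubated with fructose for 28 days. Compounds were added as potassium salts dissolved in water. Data are means ± SD with the number of samples given. Significance versus control was assessed by Student's t test.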

[5] = target: Aldo-keto reductase family 1 member B1 (Rattus norvegicus) (UniProt P07943); test: In vitro inhibitory activity against aldose reductase of rat lens at 10E-5 M concentration; how it was run: as §1
[6] = target: T1, Albumin; test: In vitro ability to inhibit the irreversible modification of the model protein albumin in the presence of fructose as glycating agent (1 mM); how it was run: as §2
[7] = target: T1, Albumin; test: Formation of DNPH-reactive carbonyl groups in bovine serum albumin exposed to fructose; p<0.001; assay type: functional; settings: cattle; how it was run: as §2
[8] = target: T1, Albumin; test: Glycation-induced fluorescence changes of bovine serum albumin when exposed to fructose (5 mM); p<0.001; assay type: functional; settings: cattle; how it was run: as §2
[9] = target: T1, Albumin; test: Formation of DNPH-reactive carbonyl groups in bovine serum albumin exposed to fructose (1 mM); not detectable; assay type: functional; settings: cattle; how it was run: as §2
[10] = target: T1, Albumin; test: In vitro ability to inhibit the irreversible modification of the model protein albumin in the presence of fructose as glycating agent (2.5 mM); how it was run: as §2
[11] = target: T1, Albumin; test: Formation of DNPH-reactive carbonyl groups in bovine serum albumin exposed to fructose (5 mM); not detectable; assay type: functional; settings: cattle; how it was run: as §2
[12] = target: T1, Albumin; test: Formation of DNPH-reactive carbonyl groups in bovine serum albumin exposed to fructose (2.5 mM); not detectable.; assay type: functional; settings: cattle; how it was run: as §2
[13] = target: T1, Albumin; test: Glycation-induced fluorescence changes of bovine serum albumin when exposed to fructose (2.5 mM); p<0.001; assay type: functional; settings: cattle; how it was run: as §2
[14] = target: T1, Albumin; test: In vitro ability to inhibit the irreversible modification of the model protein albumin in the presence of fructose as glycating agent (5 mM); how it was run: as §2
[15] = target: T1, Albumin; test: Formation of DNPH-reactive carbonyl groups in bovine serum albumin exposed to fructose (1 mM); p<0.001; assay type: functional; settings: cattle; how it was run: as §2
[16] = target: T1, Albumin; test: Formation of DNPH-reactive carbonyl groups in bovine serum albumin exposed to fructose; not detectable.; assay type: functional; settings: cattle; how it was run: as §2
[17] = target: T1, Albumin; test: Glycation-induced fluorescence changes of bovine serum albumin when exposed to fructose (1 mM); p<0.01; assay type: functional; settings: cattle; how it was run: as §2
[18] = target: T1, Albumin; test: Formation of DNPH-reactive carbonyl groups in bovine serum albumin exposed to fructose (2.5 mM); p<0.001; assay type: functional; settings: cattle; how it was run: as §2
[19] = target: T1, Albumin; test: Formation of DNPH-reactive carbonyl groups in bovine serum albumin exposed to fructose (5 mM); not detectable.; assay type: functional; settings: cattle, 5000 µM; how it was run: as §2
[20] = target: T1, Albumin; test: Formation of DNPH-reactive carbonyl groups in bovine serum albumin exposed to fructose (1 mM); p<0.01; assay type: functional; settings: cattle; how it was run: as §2
[21] = target: Aldo-keto reductase family 1 member B1 (Rattus norvegicus, UniProt P07943); test: (§3) Inhibitory activity against aldose reductase enzyme; how it was run: as §1
[22] = target: Aldo-keto reductase family 1 member B1 (Rattus norvegicus) (UniProt P07943); test: In vitro inhibitory activity against aldose reductase of rat lens at 10E-9 M concentration; how it was run: as §1
[23] = target: Aldo-keto reductase family 1 member B1 (Homo sapiens, UniProt P15121); test: as §3

Compound `O=C(O)Cn1ccc(C(=O)c2ccc3ccccc3c2)c1` has an inhibition [1] of 49%, an inhibition [2] of 72% and an inhibition [3] of 79%.

For `O=C(O)Cn1ccc(C(=O)c2ccc([N+](=O)[O-])cc2)c1`, the inhibition [3] was 18%.

`COc1ccc(C(=O)c2ccn(CC(=O)O)c2)cc1` was tested, and the inhibition [2] was 26% and the inhibition [3] was 72%.

In the case of `O=C(O)Cn1cc(C(=O)c2ccccc2)c2ccccc21`, the inhibition [3] is reported as 38%.

`O=C(O)Cn1ccc(C(=O)c2ccc(-c3ccccc3)cc2)c1` was tested, and the inhibition [2] was 37% and the inhibition [3] was 76%.

`Cc1c(C)c2c(c(C)c1O)CCC(C)(C(=O)O)O2` (stereo unspecified) [TROLOX] was tested, and the Relative florescence [4] was 12.8, the inhibition [5] was 12% and the Inhibition [6] was 54% and 32%. For the same compound, the Carbonyl group [7] was 3.44 nM/mg.

`O=C(O)Cn1ccc(C(=O)c2ccc(Cl)cc2)c1` showed an inhibition [3] of 41%.

With `O=C(O)Cn1ccc(C(=O)c2ccccc2)c1` the inhibition [3] was 27%.

In the case of `O=C(O)Cn1ccc(C(=O)Cc2ccccc2)c1`, the inhibition [3] is reported as 29%.

In the case of `O=C(O)Cn1ccc(C(=O)c2ccc(-n3cccc3)cc2)c1`, the Relative florescence [8] is reported as 4.7, the Carbonyl group [9] is reported as “not detectable” and the Relative florescence [4] is reported as 17.4. The Inhibition [10] was 65% and 100%, the Carbonyl group [11] was “not detectable” and the inhibition [2] was 39%. The Inhibition [6] was 37% and 100%, the Carbonyl group [12] was “not detectable” and the Relative florescence [13] was 9.8. For the same compound, the inhibition [3] was 80% and the Inhibition [14] was 100%.

Compound `O=C(O)Cn1cc(C(=O)c2ccccc2)cc1C(=O)c1ccccc1` has an inhibition [1] of 27%, an inhibition [2] of 62% and an inhibition [3] of 82%.

`O=C(O)Cn1ccc(C(=O)c2cccc(Cl)c2)c1` gave an inhibition [3] of 44%.

For `O=C(O)Cn1ccc(Cc2ccccc2)c1`, the inhibition [3] was 9%.

`CC(C)(C)c1ccc(C(=O)c2ccn(CC(=O)O)c2)cc1` showed an inhibition [3] of 41%.

In the case of `O=C(O)Cn1ccc(C(=O)c2ccn(-c3ccccc3)c2)c1`, the Relative florescence [8] is reported as 16.4, the Relative florescence [4] is reported as 21 and the Carbonyl group [15] is reported as 1.55 nM/mg. For the same compound, the inhibition [2] was 39%, the Inhibition [6] was 24% and 69% and the Carbonyl group [12] was “not detectable”. The Relative florescence [13] was 21, the Carbonyl group [16] was “not detectable” and the inhibition [3] was 67%. For the same compound, the Inhibition [14] was 41% and 100%.

With `O=C(O)Cn1ccc(C(=O)c2ccc(C(F)(F)F)cc2)c1` the inhibition [3] was 47%.

In the case of `O=C(O)Cn1ccc(C(=O)c2ccc3c(c2)CCO3)c1`, the inhibition [3] is reported as 42%.

`COc1ccc(C(=O)c2cc(C(=O)c3ccccc3)n(CC(=O)O)c2)cc1` was tested, and the Relative florescence [8] was 6.9, the Relative florescence [17] was 23.1 and the Inhibition [10] was 41% and 66%. For the same compound, the inhibition [1] was 13%, the Carbonyl group [18] was 1.7 nM/mg and the inhibition [2] was 51%. The Inhibition [6] was 20%, the inhibition at 1000 µM [6] was 17% and the Carbonyl group [19] was “not detectable”. It also gave a Relative florescence [13] of 11.5, an inhibition [3] of 93% and a Carbonyl group [20] of 4.38 nM/mg. For the same compound, the Inhibition [14] was 75% and 100%.

Compound `O=C(O)Cn1cccc1C(=O)c1ccccc1` has an inhibition [5] of 36%.

Compound `Cc1ccc(C(=O)c2ccn(CC(=O)O)c2)cc1` has an inhibition [3] of 46%.

`Cn1cc(C(=O)c2ccn(CC(=O)O)c2)c2ccccc21` was tested, and the inhibition [3] was 38%.

`O=C(O)Cn1ccc(C(=O)c2ccc3occc3c2)c1` was tested, and the inhibition [3] was 40%.

With `COc1ccc(C(=O)c2cc(C(=O)c3ccc(OC)cc3)n(CC(=O)O)c2)cc1` the Relative florescence [8] was 3.3, the Relative florescence [4] was 17.3 and the Inhibition [10] was 57% and 100%. For the same compound, the Carbonyl group [11] was “not detectable”, the Carbonyl group [15] was 2.52 nM/mg and the IC50 [21] was 2.36 nM. The inhibition [1] was 59%, the inhibition [2] was 94% and the Inhibition [6] was 50%. The inhibition at 1000 µM [6] was 38%, the Carbonyl group [12] was “not detectable” and the Relative florescence [13] was 11.8. The inhibition [3] was 96%, the inhibition [22] was 41% and the Inhibition [14] was 100%.

For `O=C(O)Cn1ccc(C(=O)c2cccc3ccccc23)c1`, the inhibition [2] was 59% and the inhibition [3] was 58%.

`NC(=O)[C@@H]1C[C@]2(NC(=O)NC2=O)c2cc(F)ccc2O1` gave an IC50 [23] of 35 nM.

In the case of `O=C(O)Cn1ccc(C(=O)c2ccc(O)cc2)c1`, the inhibition [3] is reported as 45%.
